Screening data: PubChem, several laboratories
UPR XBP1 act: adaptive UPR (XBP1) activation; CHO-XBP1 luciferase reporter, IRE1-XBP1 UPR activation, luminescence; percent of tunicamycin response, DMSO as zero; activation, % at 20 µM; 0.33% of 330,000 active;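 active = versus positive control, 20 µM dose yields 30% or more activation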;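 note: 100% = tunicamycin at 10 µg/mL and 0% = DMSO only wells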
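Material: CHO-XBP1 cells stably carrying IRE1-XBP1-driven luciferase reporter / Amount: 1000 cells per well / Compound: 20 µM, 1% DMSO / Times: 6 h treatment, 37 °C / Detection: luciferase luminescence / Measure: % activation of reporter signal versus tunicamycin and DMSO controls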
PfM18AAP inh-1: PfM18AAP enzyme inhibition | recombinant PfM18AAP, H-Glu-NHMec fluorogenic cleavage | inhibition, % at 7.35 µM | 1.2% of 290,000 active;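 active = inhibition above the campaign mean inhibition over all tested compounds plus 3 SD, cut at about 28% in these data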;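 note: 0% = plate median of test compound wells and 100% = 2 mM ZnCl2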
p97 inhibitor: human p97 ATPase inhibition; P55072; recombinant p97 ATPase, Kinase-Glo ATP luminescence, 3 h; inhibition, % at 8 µM; 0.42% of 220,000 active; AID 1481; in the data active = inhibition above about 15%;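 note: 0% = DMSO vehicle and 100% = wells lacking enzyme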
CHOP UPR activ: activators of apoptotic arm of unfolded protein response (CHOP); CHO-CHOP luciferase reporter, UPR activation, luminescence; percent of tunicamycin response over DMSO baseline; activation, % at 10 µM; 0.34% of 330,000 active; AID 449763;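 active = at 10 µM dose, activation of 40% or more, normalized to positive control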;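 note: 100% = tunicamycin at 10 µg/mL and 0% = DMSO alone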
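Test system: CHO CHOP reporter cells. Input: 500 CHO-CHOP cells per well. Medium: F12 with 10% FBS. Technique: luciferase luminescence. Measure: percent activation relative to tunicamycin control. Dosing: 10 µM compound, 0.5% DMSO. Timing: 16-18 h cell attachment, then 6 h compound exposure, 37 °C.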
CHOP inhibitor: blocks CHOP induction under ER stress; 3.8% of 220,000 active; CHO-K1 CHOP-promoter luciferase, tunicamycin-induced, 15-18 h; inhibition, % at 10 µM;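 active = compounds that reduced the stress-induced luciferase reporter signal by more than about 70% of percent inhibition, limit read from the data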;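 note: 0% = tunicamycin plus vehicle and 100% = wells without tunicamycin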
HCV NS3 hel inh: HCV NS3 helicase inhibition; NS3 helicase DNA unwinding, Cy5 molecular beacon fluorescence; inhibition, % at 10.9 µM; 0.56% of 290,000 active;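 active = inhibition above the mean of all tested compounds plus 3 SD, set per campaign, cut at about 35% in these data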;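 note: 0% = DMSO wells and 100% = thioflavine S control wells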
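Measured by: Cy5 fluorescence, 0 and 60 min reads / Assay system: NS3 helicase fragment of HCV / Control set: low DMSO, high thioflavine S at 110 µM / Times: 1 h reaction at 25 °C, ATP-initiated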
PfM18AAP inh-2: PfM18AAP inhibition, confirmation; shares compounds with PfM18AAP inh-1; AID 2170; recombinant PfM18AAP, H-Glu-NHMec fluorogenic cleavage; 28% of 2,400 active; inhibition, % at 7.35 µM;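 active = mean inhibition over replicate wells above the hit cutoff set for the earlier primary screen, cut at about 29% in these data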;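 note: 0% = median of test compound wells and 100% = 2 mM ZnCl2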
CTSL1 counter: Cathepsin L (human) inhibition, confirmation | shares compounds with PfM18AAP inh-1 | purified cathepsin L1, Z-Leu-Arg-MCA fluorescence | inhibition, % at 5.96 µM | 2,400 tested, under 10 active | AID 2178;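 active = average inhibition across replicates above the hit cutoff set in the earlier primary screen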;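 note: 0% = median of test compound wells and 100% = Z-Phe-Ala-diazomethylketone 1 µM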
Target sequence (P07711 whole entry, looked up): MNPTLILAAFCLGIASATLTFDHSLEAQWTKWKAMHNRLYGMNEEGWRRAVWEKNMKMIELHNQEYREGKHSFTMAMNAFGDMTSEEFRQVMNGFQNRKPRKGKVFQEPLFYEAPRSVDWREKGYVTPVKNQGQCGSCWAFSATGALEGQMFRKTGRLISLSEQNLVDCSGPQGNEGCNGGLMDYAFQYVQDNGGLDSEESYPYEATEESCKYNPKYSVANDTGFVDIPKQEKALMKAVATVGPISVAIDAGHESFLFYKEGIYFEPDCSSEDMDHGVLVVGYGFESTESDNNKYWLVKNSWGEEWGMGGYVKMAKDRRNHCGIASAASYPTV
Active calls of the source: *; . = no result shown. This is a sample that favours compounds with a hit; in the whole collection about 4.5% have one here.

SMILES | UPR XBP1 act | PfM18AAP inh-1 | p97 inhibitor | CHOP UPR activ | CHOP inhibitor | HCV NS3 hel inh | PfM18AAP inh-2 | CTSL1 counter
O=C(NCc1cccnc1)NC1(C(F)(F)F)Oc2ccccc2O1 | 2 | 55* | -4 | -3 | 27 | 5 | -2 | 4
COc1cc(/C=N/NC(=O)CC#N)cc(Br)c1O | -4 | 57* | 4 | 0 | 40 | -1 | -15 | 0
N#C/C(=C/c1ccc(O)c(O)c1)c1nc2ccccc2[nH]1 | 8 | 62* | . | 4 | . | 1 | 43* | -1
CC1(C)Cc2c(sc3nc(=S)[nH]c(N)c23)CO1 | -4 | 32* | . | 3 | . | 4 | -11 | 5
Cc1cc(C)c2oc(C(=O)N3CCN(Cc4ccccc4)CC3)cc(=O)c2c1 | -2 | -4 | . | -1 | . | -9 | . | .
CCOC(=O)Cc1csc(NC(=O)NC2(C(F)(F)F)Oc3ccccc3O2)n1 | 11 | 90* | 0 | 2 | 92* | 5 | 68* | 1
CCOC(=O)N1CCN(S(=O)(=O)c2ccc(C(=O)NNc3nc4cc(C)cc(C)c4s3)cc2)CC1 | 4 | 15 | -5 | 0 | 45 | -6 | . | .
Cc1ccc(N2C(N)=C(C#N)C(c3cccs3)C3=C2CC(C)(C)CC3=O)cc1 (centres undefined) | -1 | -3 | 5 | -1 | 13 | 1 | . | .
CCN(CC(=O)Nc1ccc(C(=O)OC)cc1)C1CCCCC1 | -2 | -3 | . | 1 | . | 10 | . | .
O=C(CNC(=O)c1ccccc1Cl)NCCc1cccs1 | 0 | . | . | 1 | . | . | . | .
CCN(CC)c1ccc(N=CN2CCOCC2)cc1 | 2 | 34* | . | 1 | . | 3 | -28 | 0
O=Cc1cn(-c2ccccc2)nc1-c1ccc(F)cc1 | 0 | -1 | . | 5 | . | -5 | . | .
Cc1cccc(C(=O)n2cnnc2N)c1 | -5 | 45* | 0 | -2 | 22 | 4 | 56* | -1
COc1ccc(N2CCN(CCCn3c(=S)[nH]c4ncccc4c3=O)CC2)cc1 | -3 | 45* | 2 | -1 | 4 | 0 | -38 | -10
Cc1cccc(NC(=O)N2C3CCCC2CC(NC(=O)C(C)(C)C)C3)c1 (centres undefined) | -3 | -8 | . | -1 | . | 2 | . | .
O=C(CSc1nc2[nH]ncc2c(=O)n1-c1ccccc1)NCc1cccs1 | 0 | 57* | 5 | 0 | 2 | -1 | 39* | 0
CC(C)C[C@@H](CSc1ccccc1)N1CCN(CC(C)C)CCC1=O | 3 | 5 | . | 2 | . | -8 | . | .
N#CC(C#N)=Cc1cnc(N2CCN(c3ccccc3)CC2)s1 | 2 | 6 | . | -1 | . | 24 | . | .
COc1cccc(/C=N/Nc2ccnc(=O)[nH]2)c1O | -5 | 43* | . | 2 | . | -7 | -12 | 2
CC(=O)Nc1ccccc1OC(C)C(=O)NC(C)c1ccc(F)cc1 (centres undefined) | -1 | 1 | 3 | 2 | 20 | -6 | . | .
O=C(Nn1cnnc1)c1cc([N+](=O)[O-])cc([N+](=O)[O-])c1 | -1 | 45* | 4 | 0 | -7 | 4 | 49* | -3
COc1ccc(NC(=O)N(C)C[C@H]2Oc3ccc(NS(=O)(=O)c4cccs4)cc3C(=O)N([C@@H](C)CO)C[C@@H]2C)cc1 | -2 | . | . | -1 | . | . | . | .
C/C(=N\NC(=O)CC1N=C(Cc2ccccc2)NNC1=O)c1ccccc1 (centres undefined) | 1 | 0 | 5 | 0 | 36 | -6 | . | .
CCOc1ccc(NC(=O)c2ccc(NC(=S)NC3CC3)cc2)cc1 | 0 | -7 | 1 | 2 | 18 | 8 | . | .
Cc1cccc(C)c1NC(=S)NCCc1ccc(O)c(O)c1 | 22 | 73* | 10 | 11 | -9 | -1 | 50* | -7
SMILES | UPR XBP1 act | PfM18AAP inh-1 | p97 inhibitor | CHOP UPR activ | CHOP inhibitor | HCV NS3 hel inh | PfM18AAP inh-2 | CTSL1 counter
COc1ccc(/C=C(\C#N)C(=O)Nc2cc(S(=O)(=O)N3CCOCC3)ccc2N2CCCC2)cc1 | -2 | 40* | 3 | 1 | -45 | 14 | 0 | -4
Cc1oc(-c2ccc3c(c2)OCCO3)cc1C(=O)NC(CCC(=O)O)C(=O)O (centres undefined) | -2 | 38* | 1 | 3 | -5 | 14 | -12 | 8
COc1ccc([N+](=O)[O-])cc1-c1[nH]c(-c2ccc(C(=O)O)cc2)nc1-c1ccccc1 | -2 | -1 | . | -1 | . | -26 | . | .
COc1ccc(CNC(=O)CN2C(=O)NC3(CCCc4sccc43)C2=O)cc1OC (centres undefined) | -1 | . | . | -1 | . | . | . | .
COc1ccc(C(=O)NCC(=O)N/N=C/c2ccco2)cc1OC | 2 | 44* | . | -1 | . | -1 | -54 | -6
Cc1cccc2sc(NNC(=O)c3ccc4c(c3)OCCO4)nc12 | 4 | 34* | 2 | 0 | -3 | -5 | -13 | -6
O=C(Nn1cnnc1)C1Cc2ccccc2CN1S(=O)(=O)c1ccc(F)cc1 (centres undefined) | 0 | 39* | -2 | 0 | 24 | -3 | 33* | -3
COc1ccc(C2=CC(=O)C[C@H](c3ccc(OC)cc3)C2)cc1 | 0 | . | . | 2 | . | . | . | .
COC(=O)CSc1nc(NC(C)(C)C)nc(N(C)C)n1 | 3 | 2 | -3 | 2 | -7 | 5 | . | .
C=CCSc1nc2sc3c(c2c(=O)n1-c1ccc(C)cc1)CCN(C)C3 | -1 | 4 | . | -1 | . | -33 | . | .
O=C(Nc1ccccc1O)c1ccccc1O | 1 | 34* | 4 | 1 | -1 | -2 | 29* | -5
O=C(Nn1cnnc1)c1ccc([N+](=O)[O-])cc1Cl | -1 | . | . | -1 | . | . | . | .
CC1(c2ccc([N+](=O)[O-])cc2)NC(=O)NC1=O (centres undefined) | -8 | 0 | . | 2 | . | 8 | . | .
CC(=Nc1ccc(O)cc1)c1sc2ccccc2c1O | 4 | 55* | 9 | 6 | 58 | 25 | -39 | 3
Cc1ccc(-c2nnn(CC(=O)N(CC(=O)NC3CCCC3)c3cnc4ccccc4c3)n2)o1 | -1 | 44* | 4 | 0 | 1 | -3 | -36 | 4
COc1cccc(NC(=O)c2cc3ccccc3o/c2=N\O)c1 | -10 | 15 | . | -1 | . | 13 | . | .
COc1nc(Cl)cn(-c2ccc(C)cc2)c1=O | -2 | -9 | -3 | 3 | -3 | 6 | . | .
CC1CCCCC1NC(=O)/C(C#N)=C/c1ccccc1F (centres undefined) | 15 | 14 | 0 | 12 | -10 | 0 | . | .
CC(C)CNC1=CC(=O)CC(c2ccco2)C1 (centres undefined) | -2 | 40* | 3 | 0 | -5 | 33 | -16 | -5
O=C(NNC(=O)c1cc(Cl)ccc1O)c1cccs1 | 6 | 35* | . | 0 | . | 8 | -5 | -3
N[C@@H](Cc1ccccc1)c1nnc(SC/C=C/c2ccccc2)o1 | -2 | 7 | 1 | -1 | 13 | -57 | . | .
